One block for each molecule: values may come before it. Active and inactive are the calls of the source. No cut-off for these calls is given here.
Key:
[1] = target: T1, Mitogen-activated protein kinase 14 (Homo sapiens, UniProt Q16539)
[2] = target: T1, Mitogen-activated protein kinase 14; experiment: Binding affinity to p38alpha assessed as inhibition of ATF2 phosphorylation preincubated for 4 hrs
[3] = target: Serine/threonine-protein kinase Sgk1 (Homo sapiens) (UniProt O00141); experiment: Inhibition of SGK at => 3 ug/mL
[4] = target: Rho-associated protein kinase 2 (Homo sapiens) (UniProt O75116); experiment: Inhibition of ROCK2 at => 3 ug/mL
[5] = Inhibition of pp60src
[6] = target: Cyclin-dependent kinase 1 (Homo sapiens) (UniProt P06493); experiment: Inhibition of CDK1 at => 3 ug/mL
[7] = target: 3-phosphoinositide-dependent protein kinase 1 (Homo sapiens) (UniProt O15530); experiment: Inhibition of PDK1 at => 3 ug/mL
[8] = target: Ribosomal protein S6 kinase beta-1 (Homo sapiens) (UniProt P23443); experiment: Inhibition of S6K1 at => 3 ug/mL
[9] = target: RAC-alpha serine/threonine-protein kinase (Homo sapiens, UniProt P31749); experiment: Inhibition of PKBalpha/Akt1
[10] = target: MAP kinase-activated protein kinase 2 (Homo sapiens) (UniProt P49137); experiment: Inhibition of MAPKAPK2 at => […] ug/mL
[11] = target: Protein kinase C alpha type (Homo sapiens) (UniProt P17252); experiment: Inhibition of PKCalpha at => 3 ug/mL
[12] = Inhibition of PI3K at => 3 ug/mL
[13] = target: Insulin-like growth factor 1 receptor (Homo sapiens) (UniProt P08069); experiment: Inhibition of IGF1R at => 3 ug/mL
[14] = target: Tyrosine-protein kinase JAK3 (Homo sapiens) (UniProt P52333); experiment: Inhibition of JAK3 at => 3 ug/mL
Ephrin type-A receptor 2 = Ephrin type-A receptor 2 (Homo sapiens, UniProt P29317); experiment: Inhibition of ECK
[15] = target: Mitogen-activated protein kinase kinase kinase 14 (Homo sapiens) (UniProt Q99558); experiment: Inhibition of NIK at => 3 ug/mL
[16] = target: Ribosomal protein S6 kinase alpha-3 (Homo sapiens) (UniProt P51812); experiment: Inhibition of RSK2 at => 3 ug/mL
[17] = target: Glycogen synthase kinase-3 beta (Homo sapiens) (UniProt P49841); experiment: Inhibition of GSK3-beta at => 3 ug/mL
[18] = target: RAF proto-oncogene serine/threonine-protein kinase (Homo sapiens, UniProt P04049); experiment: Inhibition of craf
[19] = target: Mitogen-activated protein kinase 8 (Homo sapiens) (UniProt P45983); experiment: Inhibition of […] at => 3 ug/mL
[20] = Inhibition of CK2 at => 3 ug/mL
[21] = target: Casein kinase I isoform alpha (Homo sapiens) (UniProt P48729); experiment: Inhibition of CK1 at => 3 ug/mL
[22] = target: Tyrosine-protein kinase TXK (Homo sapiens) (UniProt P42681); experiment: Inhibition of TXK at => 3 ug/mL
[23] = target: Mitogen-activated protein kinase 9 (Homo sapiens, UniProt P45984); experiment: Inhibition of JNK2alpha2 by exchange curve binding kinetic analysis
Mus musculus = experiment: Inhibition of LPS-induced endotoxemia in mouse assessed as inhibition of TNFalpha production at 3 mg/kg, po; format: functional
How it was run: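 Mouse LPS-induced endotoxemia model; compound given orally at 3 mg/kg, and TNFα production is measured and expressed as percent inhibition.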

[24] = target: Hepatocyte growth factor receptor (Homo sapiens) (UniProt P08581); experiment: Inhibition of HGFR at => 3 ug/mL
[25] = Inhibition of FGFR
[26] = target: Ribosomal protein S6 kinase alpha-3 (Homo sapiens) (UniProt P51812); experiment: Inhibition of MAPKAPK1B at => […] ug/mL
[27] = target: Tyrosine-protein kinase BTK (Homo sapiens) (UniProt Q06187); experiment: Inhibition of BTK at => 3 ug/mL
[28] = Inhibition of PHK1 at => 3 ug/mL
Blood = experiment: Inhibition of LPS-induced TNFalpha production in human whole blood; format: functional, tissue-based
How it was run: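 LPS-stimulated TNFα production in whole blood from human donors; IC50 reported as geometric mean of 4–12 donor experiments, SD typically ±50% of the value.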

[29] = target: Epidermal growth factor receptor (Homo sapiens, UniProt P00533); experiment: Inhibition of EGFR
[30] = target: Tyrosine-protein kinase SYK (Homo sapiens) (UniProt P43405); experiment: Inhibition of SYK at => 3 ug/mL
THP-1 = experiment: Inhibition of LPS-induced TNFalpha production in human THP1 cells; format: functional, cell-based
How it was run: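 LPS-stimulated TNFα release from THP-1 cells; IC50 values are means of 2–4 experiments, SD for n > 2 typically ±50% of the value.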

[31] = target: Focal adhesion kinase 1 (Homo sapiens) (UniProt Q05397); experiment: Inhibition of PTK2 at => 3 ug/mL
[32] = target: Insulin receptor (Homo sapiens) (UniProt P06213); experiment: Inhibition of IR at => 3 ug/mL
[33] = target: Tyrosine-protein kinase CSK (Homo sapiens) (UniProt P41240); experiment: Inhibition of CSK at 3 uM
[34] = target: Dual specificity mitogen-activated protein kinase kinase 1 (Homo sapiens) (UniProt Q02750); experiment: Inhibition of MKK1 at => 3 ug/mL
[35] = target: Serine/threonine-protein kinase B-raf (Homo sapiens, UniProt P15056); experiment: Inhibition of bRaf
[36] = Inhibition of VEGFR
[37] = Inhibition of ERK at => 3 ug/mL
[38] = Inhibition of IKK at => 3 ug/mL
[39] = Inhibition of PKA at => […] ug/mL
[40] = target: Tyrosine-protein kinase ABL1 (Homo sapiens, UniProt P00519); experiment: Inhibition of Abl
[41] = target: Tyrosine-protein kinase Lck (Homo sapiens) (UniProt P06239); experiment: Inhibition of LCK at => 3 ug/mL
[42] = target: MAP kinase-activated protein kinase 5 (Homo sapiens) (UniProt Q8IW41); experiment: Inhibition of PRAK at => 3 ug/mL
[43] = target: Dual specificity tyrosine-phosphorylation-regulated kinase 1A (Homo sapiens) (UniProt Q13627); experiment: Inhibition of DYRK1A at => 3 ug/mL
Ephrin type-A receptor 3 = Ephrin type-A receptor 3 (Homo sapiens, UniProt P29320); experiment: Inhibition of HEK
[44] = target: Tyrosine-protein kinase Lyn (Homo sapiens, UniProt P07948); experiment: Inhibition of Lyn
[45] = Aqueous solubility at pH 7.4; format: physicochemical
[46] = target: T1, Mitogen-activated protein kinase 14; experiment: Binding affinity to p38alpha by exchange curve binding kinetic analysis
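Throughout, for Tm: thermal denaturation measurement of the p38alpha–inhibitor complex, reporting its melting point as a readout of binding.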

T1 sequence (Q16539 whole entry): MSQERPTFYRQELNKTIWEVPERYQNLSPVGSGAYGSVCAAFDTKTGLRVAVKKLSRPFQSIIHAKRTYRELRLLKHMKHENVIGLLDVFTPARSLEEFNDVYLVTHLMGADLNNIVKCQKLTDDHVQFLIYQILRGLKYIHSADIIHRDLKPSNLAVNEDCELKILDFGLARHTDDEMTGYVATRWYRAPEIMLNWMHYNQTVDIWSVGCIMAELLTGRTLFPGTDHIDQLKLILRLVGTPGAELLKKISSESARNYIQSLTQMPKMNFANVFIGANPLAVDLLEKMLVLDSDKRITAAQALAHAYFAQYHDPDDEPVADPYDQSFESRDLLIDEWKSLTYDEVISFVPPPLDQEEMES
Chain of Ribosomal protein S6 kinase alpha-3 (Homo sapiens) (P51812 whole entry): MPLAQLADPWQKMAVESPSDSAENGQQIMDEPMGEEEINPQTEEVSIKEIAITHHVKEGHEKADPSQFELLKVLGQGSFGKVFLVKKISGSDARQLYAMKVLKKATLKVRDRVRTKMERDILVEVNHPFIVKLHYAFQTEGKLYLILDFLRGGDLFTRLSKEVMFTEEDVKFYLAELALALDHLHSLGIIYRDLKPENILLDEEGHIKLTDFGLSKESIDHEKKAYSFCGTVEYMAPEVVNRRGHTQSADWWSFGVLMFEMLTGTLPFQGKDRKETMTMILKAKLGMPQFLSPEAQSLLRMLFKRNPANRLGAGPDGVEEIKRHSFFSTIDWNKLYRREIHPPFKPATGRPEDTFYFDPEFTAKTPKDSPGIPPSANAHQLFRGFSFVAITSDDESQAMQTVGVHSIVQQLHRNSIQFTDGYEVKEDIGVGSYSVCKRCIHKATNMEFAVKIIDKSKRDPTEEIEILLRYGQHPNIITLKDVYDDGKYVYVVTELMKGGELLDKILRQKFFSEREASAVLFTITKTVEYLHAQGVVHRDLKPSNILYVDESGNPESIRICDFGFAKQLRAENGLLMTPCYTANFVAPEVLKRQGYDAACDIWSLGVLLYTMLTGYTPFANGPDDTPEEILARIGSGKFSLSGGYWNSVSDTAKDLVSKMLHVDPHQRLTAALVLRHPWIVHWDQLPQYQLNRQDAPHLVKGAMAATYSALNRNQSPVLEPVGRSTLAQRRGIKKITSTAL
Chain of Tyrosine-protein kinase JAK3 (Homo sapiens) (P52333 whole entry): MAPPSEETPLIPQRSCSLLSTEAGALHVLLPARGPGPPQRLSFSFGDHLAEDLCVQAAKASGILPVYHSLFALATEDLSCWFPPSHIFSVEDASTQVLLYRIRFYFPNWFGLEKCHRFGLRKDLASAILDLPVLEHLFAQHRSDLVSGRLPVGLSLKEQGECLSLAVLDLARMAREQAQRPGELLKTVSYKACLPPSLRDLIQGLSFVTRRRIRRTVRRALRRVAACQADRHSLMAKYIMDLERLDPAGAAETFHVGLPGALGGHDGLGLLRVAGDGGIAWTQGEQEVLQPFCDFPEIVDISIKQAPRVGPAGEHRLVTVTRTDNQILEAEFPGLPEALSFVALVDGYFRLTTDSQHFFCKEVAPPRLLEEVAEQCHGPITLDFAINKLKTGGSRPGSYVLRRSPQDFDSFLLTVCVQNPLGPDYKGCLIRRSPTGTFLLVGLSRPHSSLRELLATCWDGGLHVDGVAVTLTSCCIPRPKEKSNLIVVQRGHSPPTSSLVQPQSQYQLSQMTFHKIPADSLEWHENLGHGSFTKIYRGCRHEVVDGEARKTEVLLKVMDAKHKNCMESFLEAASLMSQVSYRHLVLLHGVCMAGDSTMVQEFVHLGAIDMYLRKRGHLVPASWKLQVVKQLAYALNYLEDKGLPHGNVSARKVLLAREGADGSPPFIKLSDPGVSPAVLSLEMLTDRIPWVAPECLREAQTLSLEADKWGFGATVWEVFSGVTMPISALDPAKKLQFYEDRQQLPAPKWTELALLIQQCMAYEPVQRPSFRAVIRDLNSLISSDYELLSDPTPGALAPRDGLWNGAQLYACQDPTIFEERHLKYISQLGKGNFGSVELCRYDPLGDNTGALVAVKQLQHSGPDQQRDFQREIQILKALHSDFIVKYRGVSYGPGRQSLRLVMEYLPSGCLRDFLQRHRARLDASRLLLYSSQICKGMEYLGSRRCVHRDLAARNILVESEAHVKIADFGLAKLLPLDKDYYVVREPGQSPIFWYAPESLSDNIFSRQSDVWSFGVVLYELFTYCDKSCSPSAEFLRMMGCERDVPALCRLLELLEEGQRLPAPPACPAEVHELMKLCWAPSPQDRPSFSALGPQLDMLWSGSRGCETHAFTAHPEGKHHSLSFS
Chain of 3-phosphoinositide-dependent protein kinase 1 (Homo sapiens) (O15530 whole entry, looked up): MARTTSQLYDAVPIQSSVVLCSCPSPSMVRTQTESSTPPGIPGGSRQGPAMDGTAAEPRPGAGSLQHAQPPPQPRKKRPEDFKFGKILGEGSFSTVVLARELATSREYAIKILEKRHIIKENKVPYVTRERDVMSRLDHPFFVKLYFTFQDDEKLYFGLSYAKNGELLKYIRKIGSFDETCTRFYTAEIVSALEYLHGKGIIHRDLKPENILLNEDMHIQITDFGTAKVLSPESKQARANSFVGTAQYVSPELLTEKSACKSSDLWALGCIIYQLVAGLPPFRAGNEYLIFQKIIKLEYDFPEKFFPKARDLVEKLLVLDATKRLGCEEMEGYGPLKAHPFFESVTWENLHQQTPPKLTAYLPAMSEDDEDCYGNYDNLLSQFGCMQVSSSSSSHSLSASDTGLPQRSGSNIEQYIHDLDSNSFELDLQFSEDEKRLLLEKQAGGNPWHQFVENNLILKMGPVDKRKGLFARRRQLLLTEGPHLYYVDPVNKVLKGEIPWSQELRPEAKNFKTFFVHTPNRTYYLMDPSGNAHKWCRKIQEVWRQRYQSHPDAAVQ
Chain of Epidermal growth factor receptor (P00533 whole entry): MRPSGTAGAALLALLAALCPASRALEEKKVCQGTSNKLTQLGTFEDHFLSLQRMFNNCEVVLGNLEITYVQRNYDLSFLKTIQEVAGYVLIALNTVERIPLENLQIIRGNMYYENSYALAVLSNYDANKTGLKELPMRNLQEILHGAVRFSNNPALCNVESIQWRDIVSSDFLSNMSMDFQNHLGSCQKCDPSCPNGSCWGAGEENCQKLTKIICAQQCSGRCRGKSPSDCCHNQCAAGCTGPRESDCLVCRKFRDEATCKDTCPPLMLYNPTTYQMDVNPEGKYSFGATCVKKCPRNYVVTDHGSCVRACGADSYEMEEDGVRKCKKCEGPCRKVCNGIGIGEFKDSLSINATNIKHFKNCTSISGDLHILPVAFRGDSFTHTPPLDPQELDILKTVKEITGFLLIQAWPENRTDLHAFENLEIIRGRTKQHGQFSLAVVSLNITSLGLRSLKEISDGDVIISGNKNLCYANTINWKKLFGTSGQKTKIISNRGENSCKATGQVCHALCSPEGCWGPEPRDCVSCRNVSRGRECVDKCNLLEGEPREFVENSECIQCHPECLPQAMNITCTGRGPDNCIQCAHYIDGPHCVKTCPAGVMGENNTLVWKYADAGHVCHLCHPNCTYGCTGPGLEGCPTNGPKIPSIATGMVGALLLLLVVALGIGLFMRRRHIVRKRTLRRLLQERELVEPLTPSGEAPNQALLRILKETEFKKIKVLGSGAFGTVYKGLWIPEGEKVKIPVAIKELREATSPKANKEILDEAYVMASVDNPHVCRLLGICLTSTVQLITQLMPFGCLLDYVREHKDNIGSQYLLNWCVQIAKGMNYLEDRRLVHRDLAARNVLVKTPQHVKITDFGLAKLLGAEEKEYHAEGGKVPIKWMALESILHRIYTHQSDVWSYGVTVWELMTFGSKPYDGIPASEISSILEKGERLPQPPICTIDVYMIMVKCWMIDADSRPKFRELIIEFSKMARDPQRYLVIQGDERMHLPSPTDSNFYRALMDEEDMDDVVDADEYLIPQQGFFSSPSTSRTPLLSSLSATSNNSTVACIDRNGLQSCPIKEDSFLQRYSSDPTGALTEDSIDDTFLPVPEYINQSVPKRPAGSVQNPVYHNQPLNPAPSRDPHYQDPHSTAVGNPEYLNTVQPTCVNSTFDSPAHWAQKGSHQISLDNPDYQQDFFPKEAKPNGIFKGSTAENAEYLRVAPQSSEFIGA
Chain of Ephrin type-A receptor 3 (P29320 whole entry): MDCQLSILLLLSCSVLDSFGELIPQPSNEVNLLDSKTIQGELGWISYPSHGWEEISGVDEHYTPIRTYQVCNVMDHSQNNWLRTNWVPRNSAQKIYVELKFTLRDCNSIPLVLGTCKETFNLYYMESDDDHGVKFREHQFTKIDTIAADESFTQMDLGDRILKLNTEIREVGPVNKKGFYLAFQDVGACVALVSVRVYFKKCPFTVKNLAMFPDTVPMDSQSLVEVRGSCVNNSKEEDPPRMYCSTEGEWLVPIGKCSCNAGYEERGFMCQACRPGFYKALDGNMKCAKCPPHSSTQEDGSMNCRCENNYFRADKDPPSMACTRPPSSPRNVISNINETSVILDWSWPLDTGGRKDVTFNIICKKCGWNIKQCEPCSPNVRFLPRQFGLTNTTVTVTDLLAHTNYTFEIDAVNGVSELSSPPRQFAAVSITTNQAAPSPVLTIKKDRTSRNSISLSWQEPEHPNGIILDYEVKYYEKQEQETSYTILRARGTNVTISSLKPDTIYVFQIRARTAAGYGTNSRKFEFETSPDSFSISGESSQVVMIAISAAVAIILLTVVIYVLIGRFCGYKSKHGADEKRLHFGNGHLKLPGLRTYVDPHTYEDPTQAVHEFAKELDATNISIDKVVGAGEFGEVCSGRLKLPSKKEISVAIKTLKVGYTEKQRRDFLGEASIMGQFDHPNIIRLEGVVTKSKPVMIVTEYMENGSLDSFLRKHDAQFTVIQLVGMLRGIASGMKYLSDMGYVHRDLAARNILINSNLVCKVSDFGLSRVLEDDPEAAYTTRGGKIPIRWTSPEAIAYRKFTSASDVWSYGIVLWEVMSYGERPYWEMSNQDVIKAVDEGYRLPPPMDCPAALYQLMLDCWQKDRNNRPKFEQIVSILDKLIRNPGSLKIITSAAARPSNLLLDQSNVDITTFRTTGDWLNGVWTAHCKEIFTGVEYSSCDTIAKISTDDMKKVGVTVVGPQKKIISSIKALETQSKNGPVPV

SMILES: COc1c(NC(=O)Nc2cccc3ccccc23)cc(C(C)(C)C)cc1NS(C)(=O)=O
Tm [1]: 56.3 °C | IC50 [2]: 79 nM

SMILES: COc1c(NC(=O)c2cc3ccccc3o2)cc(C(C)(C)C)cc1NS(C)(=O)=O
Tm [1]: 48.8 °C | IC50 [2]: 4100 nM

SMILES: COc1c(NC(=O)c2cc3ccccc3s2)cc(C(C)(C)C)cc1NS(C)(=O)=O
Tm [1]: 51.4 °C | IC50 [2]: 2700 nM

SMILES: Cc1ccc(C(C)(C)C)cc1NC(=O)Nc1ccc(OCCN2CCOCC2)c2ccccc12
Tm [1]: 52.7 °C | IC50 (Blood): > 10000 nM | IC50 (THP-1): 380 nM

SMILES: COc1c(NC(=O)Nc2ccc(-c3ccc(CN4CCOCC4)nc3)c3ccccc23)cc(C(C)(C)C)cc1N(C)C(C)=O
Tm [1]: 64.9 °C | IC50 (Blood): 120 nM | IC50 (THP-1): 15 nM

SMILES: COc1ccc(C(C)(C)C)cc1NC(=O)c1cc2ccccc2s1
Tm [1]: 46.9 °C | IC50 [2]: > 10000 nM

Now from value to molecule, other results behind:

Activity [3]: inactive | Activity [4]: inactive | IC50 [5]: 8200 nM | Activity [6]: inactive | Activity [7]: inactive | Activity [8]: inactive | IC50 [9]: 6400 nM | Activity [10]: inactive | Activity [11]: inactive | Activity [12]: inactive | Activity [13]: inactive | Activity [14]: inactive | IC50 (Ephrin type-A receptor 2): 5200 nM | Activity [15]: inactive | Activity [16]: inactive | Tm [1]: 63.3 °C | Activity [17]: inactive | IC50 [18]: 880 nM | Activity [19]: inactive | Activity [20]: inactive | Activity [21]: inactive | Activity [22]: inactive | IC50 [23]: 3 nM | Activity [24]: inactive | IC50 [25]: 7700 nM | Activity [26]: inactive | Activity [27]: inactive | Activity [28]: inactive | IC50 (Blood): 46 nM | IC50 [29]: 5400 nM | Activity [30]: inactive | IC50 (THP-1): 10 nM | Activity [31]: inactive | Activity [32]: inactive | inhibition [33]: 62% | Activity [34]: inactive | IC50 [35]: 7200 nM | IC50 [36]: 3000 nM | Activity [37]: inactive | Activity [38]: inactive | Activity [39]: inactive | IC50 [40]: 480 nM | Activity [41]: inactive | Activity [42]: inactive | Activity [43]: inactive | IC50 (Ephrin type-A receptor 3): 3200 nM | IC50 [44]: 2400 nM
SMILES: COc1c(NC(=O)Nc2ccc(-c3ccc(CN4CCOCC4)nc3)c3ccccc23)cc(C(C)(C)C)cc1NS(C)(=O)=O
inhibition in vivo at 3 mg/kg (Mus musculus): 57%

solubility [45]: < 0.5 µg/mL | Kd [46]: 1.8 nM | Tm [1]: 57.9 °C | IC50 (Blood): 140 nM | IC50 (THP-1): 5.5 nM
SMILES: COc1ccc(C(C)(C)C)cc1NC(=O)Nc1ccc(-c2ccc(CN3CCOCC3)nc2)c2ccccc12

Tm [1]: 54.6 °C | IC50 (Blood): 180 nM | IC50 (THP-1): 9.4 nM
SMILES: Cc1ccc(C(C)(C)C)cc1NC(=O)Nc1ccc(-c2ccc(CN3CCOCC3)nc2)c2ccccc12

Tm [1]: 61.5 °C | IC50 (Blood): 22 nM | IC50 (THP-1): 5 nM
SMILES: COc1c(N)cc(C(C)(C)C)cc1NC(=O)Nc1ccc(-c2ccc(CN3CCOCC3)nc2)c2ccccc12

Tm [1]: 52.3 °C | IC50 (THP-1): 76 nM
SMILES: Cc1ccc(C(C)C)cc1NC(=O)Nc1ccc(-c2ccc(CN3CCOCC3)nc2)c2ccccc12

Tm [1]: 65.6 °C | IC50 (Blood): 97 nM | IC50 (THP-1): 10 nM
SMILES: CNC(=O)c1cc(C(C)(C)C)cc(NC(=O)Nc2ccc(-c3ccc(CN4CCOCC4)nc3)c3ccccc23)c1OC

Tm [1]: 63.6 °C | IC50 (Blood): 35 nM | IC50 (THP-1): 9 nM
SMILES: COc1c(NC(C)=O)cc(C(C)(C)C)cc1NC(=O)Nc1ccc(-c2ccc(CN3CCOCC3)nc2)c2ccccc12
